Laboratory results: ChEMBL document CHEMBL4196209, “Validation of Matrix Metalloproteinase-9 (MMP-9) as a Novel Target for Treatment of Diabetic Foot Ulcers in Humans and Discovery of a Potent and Selective Small-Molecule MMP-9 Inhibitor That Accelerates Healing” (J Med Chem, 2018)
Active and inactive are the calls of the source. The calls are words filed in the database; no cut-off is given here.

What was measured:
[1] = target: T1, Interstitial collagenase (Homo sapiens) (UniProt P03956); assay: Inhibition of human recombinant MMP1 catalytic domain at 100 uM using Mca-Lys-Pro-Leu-Gly-Leu-Dpa-Ala-Arg-NH2 substrate
T1 sequence (whole entry): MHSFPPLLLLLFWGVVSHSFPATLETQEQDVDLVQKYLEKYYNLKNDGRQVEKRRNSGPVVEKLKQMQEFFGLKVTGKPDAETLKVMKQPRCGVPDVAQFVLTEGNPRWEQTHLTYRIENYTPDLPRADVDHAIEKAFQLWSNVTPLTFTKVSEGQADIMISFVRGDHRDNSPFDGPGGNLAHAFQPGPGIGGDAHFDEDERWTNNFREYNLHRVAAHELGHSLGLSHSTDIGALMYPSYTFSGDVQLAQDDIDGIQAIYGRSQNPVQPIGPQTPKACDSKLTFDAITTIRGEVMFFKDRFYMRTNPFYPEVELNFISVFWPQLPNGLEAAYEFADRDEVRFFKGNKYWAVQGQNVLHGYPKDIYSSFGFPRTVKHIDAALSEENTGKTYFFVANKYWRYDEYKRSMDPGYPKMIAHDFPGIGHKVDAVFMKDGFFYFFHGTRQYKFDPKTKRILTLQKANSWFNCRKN
How it was run: (§1)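 Fluorogenic continuous assay of recombinant enzymes; Mca-KPLGL-Dpa-AR-NH2 substrate for MMP-1, MMP-8, ADAM10; Mca-PLAQAV-Dpa-RSSSR-NH2 for ADAM9; MOCAc-PLGL-A2pr(Dnp)-AR-NH2 for MMP-2, MMP-9, MMP-14 with Km determined beforehand. Inhibitor stocks 10 mM in DMSO; duplicates, repeated three times; Ki for slow-binding inhibitors from koff/kon.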

[2] = target: 72 kDa type IV collagenase (Homo sapiens, UniProt P08253); assay: Slow binding inhibition of human recombinant MMP2 using MOCAc-Pro-Leu-Gly-Leu-A2pr(Dnp)-Ala-Arg-NH2 substrate; how it was run: as §1
[3] = target: Stromelysin-1 (Homo sapiens) (UniProt P08254); assay: Inhibition of human recombinant MMP3 catalytic domain at 100 uM using MOCAc-Arg-Pro-Lys-Pro-Val-Glu-Nva-Trp-Arg-Lys(Dnp)-NH2 substrate
[4] = target: T2, Matrilysin (Homo sapiens) (UniProt P09237); assay: Inhibition of human recombinant MMP7 at 100 uM using MOCAc-Pro-Leu-Gly-Leu-A2pr(Dnp)-Ala-Arg-NH2 substrate
T2 sequence (whole entry): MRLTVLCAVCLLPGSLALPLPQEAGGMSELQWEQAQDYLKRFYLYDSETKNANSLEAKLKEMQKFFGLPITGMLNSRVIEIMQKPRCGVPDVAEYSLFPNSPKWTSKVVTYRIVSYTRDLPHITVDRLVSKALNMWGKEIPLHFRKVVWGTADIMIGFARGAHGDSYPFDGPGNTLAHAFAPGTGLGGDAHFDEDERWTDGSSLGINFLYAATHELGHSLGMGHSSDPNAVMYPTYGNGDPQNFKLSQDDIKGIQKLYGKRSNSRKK

[5] = target: Matrix metalloproteinase-14 (Homo sapiens, UniProt P50281); assay: Slow binding inhibition of human recombinant MMP14 catalytic domain using MOCAc-Pro-Leu-Gly-Leu-A2pr(Dnp)-Ala-Arg-NH2 substrate; how it was run: as §1
[6] = target: T3, Disintegrin and metalloproteinase domain-containing protein 9 (Homo sapiens) (UniProt Q13443); assay: Inhibition of human recombinant ADAM9 at 100 uM using Mca-Pro-Leu-Ala-Gln-Ala-Val-Dpa-Arg-Ser-Ser-Ser-Arg-NH2 substrate; how it was run: as §1
T3 sequence (whole entry): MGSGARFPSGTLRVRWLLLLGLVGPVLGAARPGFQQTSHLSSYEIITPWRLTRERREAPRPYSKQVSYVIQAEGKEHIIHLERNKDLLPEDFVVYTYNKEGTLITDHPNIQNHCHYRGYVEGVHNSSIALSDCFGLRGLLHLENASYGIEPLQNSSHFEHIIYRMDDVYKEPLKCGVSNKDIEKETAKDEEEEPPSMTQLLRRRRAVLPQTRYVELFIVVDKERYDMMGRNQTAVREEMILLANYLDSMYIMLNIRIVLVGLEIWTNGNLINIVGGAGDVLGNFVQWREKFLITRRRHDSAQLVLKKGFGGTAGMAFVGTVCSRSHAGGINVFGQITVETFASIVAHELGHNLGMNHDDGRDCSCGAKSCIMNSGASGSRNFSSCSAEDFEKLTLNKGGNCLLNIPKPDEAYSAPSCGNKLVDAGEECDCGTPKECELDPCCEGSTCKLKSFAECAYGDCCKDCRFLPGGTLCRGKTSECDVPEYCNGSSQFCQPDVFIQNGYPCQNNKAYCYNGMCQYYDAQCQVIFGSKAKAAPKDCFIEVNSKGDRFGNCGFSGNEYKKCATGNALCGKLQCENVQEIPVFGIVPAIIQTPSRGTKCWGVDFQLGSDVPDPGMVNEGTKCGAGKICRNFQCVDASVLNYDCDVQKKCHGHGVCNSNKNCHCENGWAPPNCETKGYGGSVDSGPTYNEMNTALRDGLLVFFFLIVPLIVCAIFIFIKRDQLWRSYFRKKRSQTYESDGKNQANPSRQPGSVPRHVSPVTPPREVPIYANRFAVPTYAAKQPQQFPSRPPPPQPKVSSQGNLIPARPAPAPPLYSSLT

[7] = target: T4, Disintegrin and metalloproteinase domain-containing protein 10 (Homo sapiens) (UniProt O14672); assay: Inhibition of human recombinant ADAM10 at 100 uM using Mca-Lys-Pro-Leu-Gly-Leu-Dpa-Ala-Arg-NH2 substrate; how it was run: as §1
T4 sequence (whole entry): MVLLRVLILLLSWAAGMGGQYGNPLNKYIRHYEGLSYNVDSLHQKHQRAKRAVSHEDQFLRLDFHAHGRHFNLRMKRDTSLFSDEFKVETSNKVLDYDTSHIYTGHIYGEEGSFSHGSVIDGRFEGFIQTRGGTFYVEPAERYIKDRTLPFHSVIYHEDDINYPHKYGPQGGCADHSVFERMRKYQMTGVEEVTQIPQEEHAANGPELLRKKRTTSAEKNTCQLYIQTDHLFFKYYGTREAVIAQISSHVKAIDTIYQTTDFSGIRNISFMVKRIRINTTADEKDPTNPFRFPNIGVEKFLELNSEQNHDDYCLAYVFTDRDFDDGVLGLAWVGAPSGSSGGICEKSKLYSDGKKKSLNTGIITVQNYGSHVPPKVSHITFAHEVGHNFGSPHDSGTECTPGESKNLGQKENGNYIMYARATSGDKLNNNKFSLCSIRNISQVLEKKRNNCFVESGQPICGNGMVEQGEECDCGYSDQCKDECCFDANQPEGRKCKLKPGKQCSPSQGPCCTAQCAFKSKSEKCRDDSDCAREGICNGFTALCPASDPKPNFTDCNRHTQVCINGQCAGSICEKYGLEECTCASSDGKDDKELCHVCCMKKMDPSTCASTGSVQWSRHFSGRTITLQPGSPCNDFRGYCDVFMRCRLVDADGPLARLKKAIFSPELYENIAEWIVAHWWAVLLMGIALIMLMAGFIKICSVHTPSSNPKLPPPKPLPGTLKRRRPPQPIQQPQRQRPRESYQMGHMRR

[8] = system: Salmonella typhimurium; assay: Mutagenicity in Salmonella typhimurium by Ames test; type: toxicity, organism-based; settings: salmonella enterica subsp. enterica serovar typhimurium
[9] = AUC in C57BLKS/6J db/db mouse plasma at 2 mg/kg, iv dosed as single administration by UPLC-MRM analysis; type: ADME, organism-based
[10] = AUC in C57BLKS/6J db/db mouse plasma at 2 mg/kg applied topically to wounds as single administration by UPLC-MRM analysis; type: ADME, organism-based; settings: topical or ocular
[11] = system: Mus musculus; assay: Induction of wound healing in db/db BKS.Cg-Dock7m+/+ Lepr db/J mouse model of full-thickness excision at 50 ug/wound/day for 14 days dosed topically 1 day after wound creation; type: functional, organism-based
How it was run: (§2)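 Female db/db mice (8 weeks, ~40 g) with 8 mm full-thickness dorsal excision wound, Tegaderm-covered; from day 1, 100 µL of 0.5 mg/mL aqueous solution (50 µg/wound/day) or water vehicle topically once daily for 14 days. Wounds measured days 0, 7, 10, 14; cryosections for H&E re-epithelialization and DQ-collagen in-situ zymography, n = 3/group/time point.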

[12] = system: Mus musculus; assay: Induction of wound healing in db/db BKS.Cg-Dock7m+/+ Lepr db/J mouse model of full-thickness excision assessed as increase in re-epithelialization at 50 ug/wound/day for 14 days dosed topically 1 day after wound creation by H and E staining; type: functional, organism-based; how it was run: as §2
[13] = system: Mus musculus; assay: Inhibition of MMP9 activity in db/db BKS.Cg-Dock7m+/+ Lepr db/J mouse model of full-thickness excision using DQ-gelatin substrate at 50 ug/wound/day for 14 days dosed topically 1 day after wound creation by in-situ zymography; type: functional, organism-based
[14] = system: Mus musculus; assay: Inhibition of MMP8 activity in db/db BKS.Cg-Dock7m+/+ Lepr db/J mouse model of full-thickness excision using DQ-collagen substrate at 50 ug/wound/day for 14 days dosed topically 1 day after wound creation by in-situ zymography; type: functional, organism-based; how it was run: as §2
[15] = system: Mus musculus; assay: Induction of wound healing in db/db BKS.Cg-Dock7m+/+ Lepr db/J mouse model of full-thickness excision at 50 ug/wound/day for 7 days dosed topically 1 day after wound creation; type: functional, organism-based; how it was run: as §2
[16] = system: Mus musculus; assay: Reduction in ROS generation in db/db BKS.Cg-Dock7m+/+ Lepr db/J mouse model of full-thickness excision at 50 ug/wound/day for 3 days dosed topically 1 day after wound creation by L-012 dye based assay; type: functional, organism-based
How it was run: (§3)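 Wounded db/db mice dosed topically with 50 µg/wound/day or water vehicle; on days 1, 2, 3 and 7 post-wounding, anaesthetised with 2% isoflurane, injected ip with 200 µL L-012 (5 mg/mL in PBS), and bioluminescence imaged immediately at 5-min intervals; n = 3/group/time point.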

[17] = system: Mus musculus; assay: Reduction in ROS generation in db/db BKS.Cg-Dock7m+/+ Lepr db/J mouse model of full-thickness excision at 50 ug/wound/day for 7 days dosed topically 1 day after wound creation by L-012 dye based assay; type: functional, organism-based; how it was run: as §3
[18] = system: Mus musculus; assay: Reduction in NFkappaB p65 protein levels generation in db/db BKS.Cg-Dock7m+/+ Lepr db/J mouse model of full-thickness excision at 50 ug/wound/day for 1 day dosed topically 1 day after wound creation by ELISA; type: functional, organism-based
[19] = system: Mus musculus; assay: Reduction in NFkappaB p65 protein levels generation in db/db BKS.Cg-Dock7m+/+ Lepr db/J mouse model of full-thickness excision at 50 ug/wound/day for 2 days dosed topically 1 day after wound creation by ELISA; type: functional, organism-based
[20] = system: Mus musculus; assay: Reduction in NFkappaB p65 protein levels generation in db/db BKS.Cg-Dock7m+/+ Lepr db/J mouse model of full-thickness excision at 50 ug/wound/day for 7 days dosed topically 1 day after wound creation by ELISA; type: functional, organism-based
[21] = system: Mus musculus; assay: Reduction in NFkappaB p65 protein levels generation in db/db BKS.Cg-Dock7m+/+ Lepr db/J mouse model of full-thickness excision assessed as p65 AUC level at 50 ug/wound/day for 7 days dosed topically 1 day after wound creation by ELISA (reference value: 834 +/- 121 ug/mg.day); type: functional, organism-based
[22] = in vivo; settings: C57BLKS/6J db/db, mouse, plasma, topical or ocular, 2 mg/kg
[23] = target: T1, Interstitial collagenase (Homo sapiens); assay: Inhibition of human recombinant MMP1 catalytic domain using Mca-Lys-Pro-Leu-Gly-Leu-Dpa-Ala-Arg-NH2 substrate; how it was run: as §1

Sequence of Stromelysin-1 (Homo sapiens) (P08254 100-477 limits assumed): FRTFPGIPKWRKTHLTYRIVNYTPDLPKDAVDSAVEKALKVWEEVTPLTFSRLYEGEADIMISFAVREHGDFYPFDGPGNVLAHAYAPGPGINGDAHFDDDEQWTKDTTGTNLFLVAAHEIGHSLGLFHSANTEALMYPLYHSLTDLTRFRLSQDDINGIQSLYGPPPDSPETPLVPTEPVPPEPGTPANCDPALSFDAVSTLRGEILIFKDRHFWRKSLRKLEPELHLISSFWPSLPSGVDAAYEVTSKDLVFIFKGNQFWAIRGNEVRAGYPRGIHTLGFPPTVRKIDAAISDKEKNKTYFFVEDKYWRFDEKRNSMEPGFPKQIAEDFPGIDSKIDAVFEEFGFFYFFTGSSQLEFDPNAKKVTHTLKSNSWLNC
Sequence of 72 kDa type IV collagenase (P08253 whole entry, the tested form may be a part): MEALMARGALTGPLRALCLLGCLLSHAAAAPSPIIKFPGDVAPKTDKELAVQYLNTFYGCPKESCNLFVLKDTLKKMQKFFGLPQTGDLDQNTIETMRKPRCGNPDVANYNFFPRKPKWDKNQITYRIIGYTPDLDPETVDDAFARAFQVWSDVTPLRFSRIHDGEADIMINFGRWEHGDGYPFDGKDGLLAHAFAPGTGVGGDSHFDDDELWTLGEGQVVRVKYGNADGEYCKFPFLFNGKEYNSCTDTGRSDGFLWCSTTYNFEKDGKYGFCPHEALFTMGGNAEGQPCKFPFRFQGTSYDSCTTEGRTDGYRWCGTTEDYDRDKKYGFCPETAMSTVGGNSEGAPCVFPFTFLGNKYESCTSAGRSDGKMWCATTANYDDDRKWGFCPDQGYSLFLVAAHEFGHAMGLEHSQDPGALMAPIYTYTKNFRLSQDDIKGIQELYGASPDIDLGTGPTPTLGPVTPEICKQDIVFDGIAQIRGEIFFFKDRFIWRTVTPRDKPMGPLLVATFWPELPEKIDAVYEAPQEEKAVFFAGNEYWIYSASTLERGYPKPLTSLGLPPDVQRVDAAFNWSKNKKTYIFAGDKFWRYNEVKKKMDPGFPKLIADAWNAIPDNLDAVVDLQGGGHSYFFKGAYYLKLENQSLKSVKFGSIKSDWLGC

| Compound | inhibition [1] | Ki [2] | inhibition [3] | inhibition [4] | Ki [5] | inhibition [6] | inhibition [7] | Activity [11] | Activity [12] | inhibition [13] | inhibition [14] | also measured |
| --- | --- | --- | --- | --- | --- | --- | --- | --- | --- | --- | --- | --- |
| Cl.NCc1ccc(Oc2ccc(S(=O)(=O)C[C@H]3CS3)cc2)cc1 | 22% | 127 nM | 37% | 20% | 119 nM | 41% | 13% | Active | Active | Active | inactive | Activity [8]: Non-Toxic; AUC [9]: 0.583 µM·h; AUC [10]: 0.0217 µM·h; Activity [15]: Active; Activity [16]: Active; Activity [17]: Active; Activity [18]: Active; Activity [19]: Active; Activity [20]: Active; AUC [21]: 492 µg/mg/day; bioavailability [22]: 3.7% |
| NCc1ccc(Oc2ccc(S(=O)(=O)CC3CS3)cc2)cc1 (racemic) | 4% |  | 23% | 1% |  | 31% | 14% | inactive | Active | Active | Active |  |
| NCc1ccc(Oc2ccc(S(=O)(=O)C[C@@H]3CS3)cc2)cc1 | 24% | 37 nM | 22% | 15% | 53 nM | 25% | 5% | inactive | Active | Active | Active |  |
| O=S(=O)(CC1CS1)c1ccc(Oc2ccc(O)cc2)cc1 (stereo not drawn) |  |  |  |  |  |  |  |  |  |  |  | A0.5 [23]: Nottraceable |
